Reference: ChEMBL document CHEMBL5550111, “Design, synthesis and biological evaluation of aryloxy thiophosphoramidate triesters of anticancer nucleoside analogues” (Bioorg Med Chem, 2024)

Key:
[1] = system: BXPC-3; assay: Cytotoxicity against human BXPC-3 cells assessed as inhibition of cell viability incubated for 72 hrs by MTS assay; assay type: functional, cell-based; details: BXPC-3, 72 h
Outline: (§1)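 Cells seeded at 0.5 to 100 × 10^3 per well the day before treatment, then exposed for 72 h to 9 serial concentrations (3.16-fold dilutions, top 198 μM), in duplicate. MTS added for a final 4 h at 37 °C and absorbance read. IC50 is the concentration giving 50% loss of viability. MI% is the maximum inhibition over the tested range.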

[2] = system: A2780; assay: Cytotoxicity against human A2780 cells assessed as maximum inhibition of cell viability upto 198 uM incubated for 72 hrs by MTS assay relative to control; assay type: functional; details: up to 198 µM
Outline: (§2)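 Cells seeded at 0.5 to 100 × 10^3 per well the day before drug addition, then exposed to compound for 72 h. MTS added afterwards, with a further 4 h at 37 °C, and absorbance read. Tested in duplicate at 9 serial 3.16-fold dilutions, top concentration 198 μM. MI% is the maximum inhibition of viability across the tested range.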

[3] = system: RT112/84; assay: Cytotoxicity against human RT112/84 cells assessed as maximum inhibition of cell viability upto 198 uM incubated for 72 hrs by MTS assay relative to control; assay type: functional; details: up to 198 µM; outline: as §2
[4] = system: PANC-1; assay: Cytotoxicity against human PANC-1 cells assessed as maximum inhibition of cell viability upto 198 uM incubated for 72 hrs by MTS assay relative to control; assay type: functional; details: up to 198 µM; outline: as §2
[5] = system: RT112/84; assay: Cytotoxicity against human RT112/84 cells assessed as inhibition of cell viability incubated for 72 hrs by MTS assay; assay type: functional, cell-based; details: RT112/84, 72 h; outline: as §1
[6] = system: A2780; assay: Cytotoxicity against human A2780 cells assessed as inhibition of cell viability incubated for 72 hrs by MTS assay; assay type: functional, cell-based; details: A2780, 72 h; outline: as §1
[7] = system: MDA-MB-231; assay: Cytotoxicity against human MDA-MB-231 cells assessed as maximum inhibition of cell viability upto 198 uM incubated for 72 hrs by MTS assay relative to control; assay type: functional; details: up to 198 µM; outline: as §2
[8] = system: OVCAR-3; assay: Cytotoxicity against human OVCAR-3 cells assessed as inhibition of cell viability incubated for 72 hrs by MTS assay; assay type: functional, cell-based; details: OVCAR-3, 72 h; outline: as §1
[9] = system: PC-3; assay: Cytotoxicity against human PC-3 cells assessed as inhibition of cell viability incubated for 72 hrs by MTS assay; assay type: functional, cell-based; details: PC-3, 72 h; outline: as §1
[10] = system: SK-MES-1; assay: Cytotoxicity against human SK-MES-1 cells assessed as maximum inhibition of cell viability upto 198 uM incubated for 72 hrs by MTS assay relative to control; assay type: functional; details: up to 198 µM; outline: as §2
[11] = system: MIA PaCa-2; assay: Cytotoxicity against human MIA PaCa-2 cells assessed as inhibition of cell viability incubated for 72 hrs by MTS assay; assay type: functional, cell-based; details: MIA PaCa-2, 72 h; outline: as §1
[12] = system: HepG2; assay: Cytotoxicity against human HepG2 cells assessed as maximum inhibition of cell viability upto 198 uM incubated for 72 hrs by MTS assay relative to control; assay type: functional; details: up to 198 µM; outline: as §2
[13] = Cytotoxicity against human T24/83 cells assessed as inhibition of cell viability incubated for 72 hrs by MTS assay; assay type: functional, cell-based; details: T24/83, 72 h; outline: as §1
[14] = system: HT-29; assay: Cytotoxicity against human HT-29 cells assessed as inhibition of cell viability incubated for 72 hrs by MTS assay; assay type: functional, cell-based; details: HT-29, 72 h; outline: as §1
[15] = system: BXPC-3; assay: Cytotoxicity against human BXPC-3 cells assessed as maximum inhibition of cell viability upto 198 uM incubated for 72 hrs by MTS assay relative to control; assay type: functional; details: up to 198 µM; outline: as §2
[16] = system: PANC-1; assay: Cytotoxicity against human PANC-1 cells assessed as inhibition of cell viability incubated for 72 hrs by MTS assay; assay type: functional, cell-based; details: PANC-1, 72 h; outline: as §1
[17] = system: SK-MES-1; assay: Cytotoxicity against human SK-MES-1 cells assessed as inhibition of cell viability incubated for 72 hrs by MTS assay; assay type: functional, cell-based; details: SK-MES-1, 72 h; outline: as §1
[18] = system: OVCAR-3; assay: Cytotoxicity against human OVCAR-3 cells assessed as maximum inhibition of cell viability upto 198 uM incubated for 72 hrs by MTS assay relative to control; assay type: functional; details: up to 198 µM; outline: as §2
[19] = system: MIA PaCa-2; assay: Cytotoxicity against human MIA PaCa-2 cells assessed as maximum inhibition of cell viability upto 198 uM incubated for 72 hrs by MTS assay relative to control; assay type: functional; details: up to 198 µM; outline: as §2
[20] = system: COLO 205; assay: Cytotoxicity against human COLO 205 cells assessed as inhibition of cell viability incubated for 72 hrs by MTS assay; assay type: functional, cell-based; details: COLO 205, 72 h; outline: as §1
[21] = system: PC-3; assay: Cytotoxicity against human PC-3 cells assessed as maximum inhibition of cell viability upto 198 uM incubated for 72 hrs by MTS assay relative to control; assay type: functional; details: up to 198 µM; outline: as §2
[22] = system: HepG2; assay: Cytotoxicity against human HepG2 cells assessed as inhibition of cell viability incubated for 72 hrs by MTS assay; assay type: functional, cell-based; details: HepG2, 72 h; outline: as §1
[23] = system: MDA-MB-231; assay: Cytotoxicity against human MDA-MB-231 cells assessed as inhibition of cell viability incubated for 72 hrs by MTS assay; assay type: functional, cell-based; details: MDA-MB-231, 72 h; outline: as §1
[24] = system: HT-29; assay: Cytotoxicity against human HT-29 cells assessed as maximum inhibition of cell viability upto 198 uM incubated for 72 hrs by MTS assay relative to control; assay type: functional; details: up to 198 µM; outline: as §2
[25] = system: COLO 205; assay: Cytotoxicity against human COLO 205 cells assessed as maximum inhibition of cell viability upto 198 uM incubated for 72 hrs by MTS assay relative to control; assay type: functional; details: up to 198 µM; outline: as §2
[26] = system: MOLT-4; assay: Cytotoxicity against human MOLT-4 cells assessed as inhibition of cell viability incubated for 72 hrs by MTS assay; assay type: functional, cell-based; details: MOLT-4, 72 h; outline: as §1
[27] = system: CAKI-2; assay: Cytotoxicity against human CAKI-2 cells assessed as inhibition of cell viability incubated for 72 hrs by MTS assay; assay type: functional, cell-based; details: CAKI-2, 72 h; outline: as §1
[28] = system: K562; assay: Cytotoxicity against human K562 cells assessed as inhibition of cell viability incubated for 72 hrs by MTS assay; assay type: functional, cell-based; details: K562, 72 h; outline: as §1
[29] = system: A498; assay: Cytotoxicity against human A498 cells assessed as inhibition of cell viability incubated for 72 hrs by MTS assay; assay type: functional, cell-based; details: A498, 72 h; outline: as §1
[30] = Cytotoxicity against human ACHN-luc2 cells assessed as inhibition of cell viability incubated for 72 hrs by MTS assay; assay type: functional, cell-based; details: ACHN-luc2, 72 h; outline: as §1
[31] = system: HL-60; assay: Cytotoxicity against human HL-60 cells assessed as maximum inhibition of cell viability upto 198 uM incubated for 72 hrs by MTS assay relative to control; assay type: functional; details: up to 198 µM; outline: as §2
[32] = system: KG-1; assay: Cytotoxicity against human KG-1 cells assessed as maximum inhibition of cell viability upto 198 uM incubated for 72 hrs by MTS assay relative to control; assay type: functional; details: up to 198 µM; outline: as §2
[33] = Cytotoxicity against human T24/83 cells assessed as maximum inhibition of cell viability upto 198 uM incubated for 72 hrs by MTS assay relative to control; assay type: functional; details: up to 198 µM; outline: as §2
[34] = system: RL; assay: Cytotoxicity against human RL cells assessed as inhibition of cell viability incubated for 72 hrs by MTS assay; assay type: functional, cell-based; outline: as §1
[35] = system: MOLT-4; assay: Cytotoxicity against human MOLT-4 cells assessed as maximum inhibition of cell viability upto 198 uM incubated for 72 hrs by MTS assay relative to control; assay type: functional; details: up to 198 µM; outline: as §2
[36] = system: HL-60; assay: Cytotoxicity against human HL-60 cells assessed as inhibition of cell viability incubated for 72 hrs by MTS assay; assay type: functional, cell-based; details: HL-60, 72 h; outline: as §1
[37] = Cytotoxicity against human ACHN-luc2 cells assessed as maximum inhibition of cell viability upto 198 uM incubated for 72 hrs by MTS assay relative to control; assay type: functional; details: up to 198 µM; outline: as §2
[38] = system: CAKI-2; assay: Cytotoxicity against human CAKI-2 cells assessed as maximum inhibition of cell viability upto 198 uM incubated for 72 hrs by MTS assay relative to control; assay type: functional; details: up to 198 µM; outline: as §2
[39] = system: A498; assay: Cytotoxicity against human A498 cells assessed as maximum inhibition of cell viability upto 198 uM incubated for 72 hrs by MTS assay relative to control; assay type: functional; details: up to 198 µM; outline: as §2
[40] = system: RL; assay: Cytotoxicity against human RL cells assessed as maximum inhibition of cell viability upto 198 uM incubated for 72 hrs by MTS assay relative to control; assay type: functional; details: up to 198 µM; outline: as §2
[41] = system: KG-1; assay: Cytotoxicity against human KG-1 cells assessed as inhibition of cell viability incubated for 72 hrs by MTS assay; assay type: functional, cell-based; details: KG-1, 72 h; outline: as §1
[42] = system: 5637; assay: Cytotoxicity against human 5637 cells assessed as maximum inhibition of cell viability upto 198 uM incubated for 72 hrs by MTS assay relative to control; assay type: functional; details: up to 198 µM; outline: as §2
[43] = system: MCF7; assay: Cytotoxicity against human MCF7 cells assessed as inhibition of cell viability incubated for 72 hrs by MTS assay; assay type: functional, cell-based; details: MCF7, 72 h
[44] = system: MCF7; assay: Cytotoxicity against human MCF7 cells assessed as maximum inhibition of cell viability upto 198 uM incubated for 72 hrs by MTS assay relative to control; assay type: functional; details: up to 198 µM; outline: as §2
[45] = system: K562; assay: Cytotoxicity against human K562 cells assessed as maximum inhibition of cell viability upto 198 uM incubated for 72 hrs by MTS assay relative to control; assay type: functional; details: up to 198 µM; outline: as §2
[46] = system: 5637; assay: Cytotoxicity against human 5637 cells assessed as inhibition of cell viability incubated for 72 hrs by MTS assay; assay type: functional, cell-based; details: Homo sapiens, 5637, 72 h; outline: as §1

`Nc1ccn([C@@H]2O[C@H](CO)[C@@H](O)C2(F)F)c(=O)n1` [GEMCITABINE] showed an IC50 [1] of 1.81 µM, an Imax [2] of 85% and an Imax [3] of 88%. For the same compound, the Imax [4] was 43%, the IC50 [5] was 1.22 µM and the IC50 [6] was 0.32 µM. The Imax [7] was 74%, the IC50 [8] was 67.2 µM and the IC50 [9] was 0.46 µM. The Imax [10] was 88%, the IC50 [11] was 0.04 µM and the Imax [12] was 53%. The IC50 [13] was < 0.02 µM, the IC50 [14] was 0.07 µM and the Imax [15] was 79%. For the same compound, the IC50 [16] was 0.68 µM, the IC50 [17] was 1.22 µM and the Imax [18] was 35%. The Imax [19] was 68%, the IC50 [20] was 0.11 µM and the Imax [21] was 61%. The IC50 [22] was 16.7 µM, the IC50 [23] was 3.7 µM and the Imax [24] was 64%. The Imax [25] was 86%.
In the case of `Nc1ncnc2c1ncn2[C@@H]1O[C@H](CO)C[C@H]1O` [CORDYCEPIN], the IC50 [26] is reported as 85.3 µM, the IC50 [27] is reported as 94.2 µM and the IC50 [28] is reported as 94.4 µM. The IC50 [29] was 85.4 µM, the IC50 [30] was 77 µM and the Imax [7] was 59%. For the same compound, the IC50 [9] was 85.3 µM, the Imax [31] was 57% and the Imax [32] was 92%. It also gave an Imax [33] of 96%, an IC50 [11] of 76.8 µM and an IC50 [34] of 135 µM. For the same compound, the Imax [35] was 77%, the Imax [12] was 71% and the IC50 [13] was 99.1 µM. It also gave an IC50 [14] of 26.3 µM, an IC50 [36] of 145 µM and an Imax [37] of 14%. It also gave an Imax [38] of 25%, an Imax [39] of 18% and an Imax [40] of 4%. For the same compound, the IC50 [41] was 89 µM, the Imax [42] was 44% and the IC50 [43] was 45.9 µM. The Imax [19] was 87%, the IC50 [20] was 108 µM and the Imax [44] was 93%. It also gave an Imax [21] of 70%, an IC50 [22] of 77.2 µM and an IC50 [23] of 78.6 µM. For the same compound, the Imax [24] was 90%, the Imax [45] was 70% and the IC50 [46] was 71.6 µM. For the same compound, the Imax [25] was 24%.
